{"source": "ChEMBL document CHEMBL4376838", "about": "“Discovery of Novel Celastrol Derivatives as Hsp90-Cdc37 Interaction Disruptors with Antitumor Activity” (J Med Chem, 2019)", "key": {"[1]": {"tested_on": "MCF7", "experiment": "Antiproliferative activity against human MCF7 cells assessed as inhibition of cell growth incubated for 48 hrs by MTT assay", "type": "functional, cell-based", "settings": "MCF7, 48 h", "in_short": "(§1)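 MTT read-out. Cells seeded at 5.0 × 10⁴ cells/ml and cultured 24 h, then exposed to the drug over a range of concentrations for 48 h, with matching DMSO as control. MTT (5 mg/ml) added for 4 h, supernatant removed, formazan dissolved in DMSO, OD read at 570 nm. Run in triplicate, mean ± SD (n = 3).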"}, "[2]": {"tested_on": "HOS", "experiment": "Antiproliferative activity against human HOS cells assessed as inhibition of cell growth incubated for 48 hrs by MTT assay", "type": "functional, cell-based", "in_short": "as §1"}, "[3]": {"target": "T1, Hsp90 co-chaperone Cdc37 (Homo sapiens) (UniProt Q16543)", "T1 sequence (whole entry)": "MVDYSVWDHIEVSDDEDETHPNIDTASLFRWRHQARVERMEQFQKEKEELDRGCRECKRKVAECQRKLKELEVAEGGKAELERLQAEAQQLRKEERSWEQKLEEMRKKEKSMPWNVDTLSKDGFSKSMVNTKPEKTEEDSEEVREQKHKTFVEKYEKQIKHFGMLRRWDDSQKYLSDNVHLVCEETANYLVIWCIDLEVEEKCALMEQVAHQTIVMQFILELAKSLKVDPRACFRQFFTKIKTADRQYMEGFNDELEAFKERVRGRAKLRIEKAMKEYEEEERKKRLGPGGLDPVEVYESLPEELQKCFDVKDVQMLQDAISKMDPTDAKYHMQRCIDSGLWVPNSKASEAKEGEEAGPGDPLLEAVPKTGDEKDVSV", "experiment": "Binding affinity to Cdc37 in human A549 cells assessed as inhibition of HSP90-Cdc37 interaction by measuring decrease in CDK4 protein level at 5 uM incubated for 12 hrs by Western blot analysis", "type": "cell-based", "in_short": "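A549 cells seeded 5×10^5 per 6 cm dish, grown 12 h, then exposed to compound or DMSO for 12 h. Lysates adjusted to 3 mg/ml protein (BCA), run on 10% SDS-PAGE, immunoblotted for p-Akt and Cdk4. Band levels quantified against Hsp90 loading control. Three separate experiments, mean ± SD.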"}, "[4]": {"target": "T1, Hsp90 co-chaperone Cdc37 (Homo sapiens)", "experiment": "Binding affinity to Cdc37 in human A549 cells assessed as inhibition of HSP90-Cdc37 interaction by measuring decrease in Akt phosphorylation level incubated for 12 hrs by Western blot analysis", "type": "cell-based", "in_short": "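A549 cells (5×10^5 per 6 cm dish) were allowed to settle 12 h, then treated with DMSO or compound at the indicated concentrations for 12 h. Lysates were adjusted to 3 mg/ml protein by BCA and resolved on 10% SDS-PAGE, then Western blotted. β-actin or Hsp90 served as the loading control. Three separate experiments, mean ± SD.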"}, "[5]": {"tested_on": "A549", "experiment": "Induction of morphological apoptosis in human A549 cells assessed as increase in cells with nuclear fragmentation at 0.3 to 1.2 uM incubated for 48 hrs by Hoechst 33342 and PI staining based fluorescence microscopic method", "type": "functional, cell-based", "in_short": "(§2)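 A549 cells (4×10^5 per 6 cm dish) were grown 24 h, then exposed to compound at the indicated concentrations or DMSO for 48 h. After PBS washes, cells were stained with Hoechst 33342 (10 µg/ml) plus PI for 5 min at room temperature in the dark and imaged by fluorescence microscopy for nuclear morphology.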"}, "[6]": {"tested_on": "A549", "experiment": "Induction of morphological apoptosis in human A549 cells assessed as increase in cells with chromatin condensation at 0.3 to 1.2 uM incubated for 48 hrs by Hoechst 33342 and PI staining based fluorescence microscopic method", "type": "functional, cell-based", "in_short": "as §2"}, "[7]": {"tested_on": "A549", "experiment": "Induction of apoptosis in human A549 cells assessed as viable cells at 0.3 uM incubated for 48 hrs by Annexin V-FITC and PI staining based flow cytometric analysis (reference value: 95.5%)", "type": "functional", "settings": "A549, 48 h, read-out: Activity"}, "[8]": {"tested_on": "A549", "experiment": "Induction of apoptosis in human A549 cells assessed as necrotic cells at 0.3 uM incubated for 48 hrs by Annexin V-FITC and PI staining based flow cytometric analysis (reference value: 1.0%)", "type": "functional"}, "[9]": {"tested_on": "A549", "experiment": "Induction of apoptosis in human A549 cells assessed as viable cells at 0.6 uM incubated for 48 hrs by Annexin V-FITC and PI staining based flow cytometric analysis (reference value: 95.5%)", "type": "functional", "settings": "A549, 48 h, read-out: Activity"}, "[10]": {"tested_on": "A549", "experiment": "Induction of apoptosis in human A549 cells assessed as early apoptotic cells at 0.6 uM incubated for 48 hrs by Annexin V-FITC and PI staining based flow cytometric analysis (reference value: 0.5%)", "type": "functional"}, "[11]": {"tested_on": "A549", "experiment": "Induction of apoptosis in human A549 cells assessed as necrotic cells at 0.6 uM incubated for 48 hrs by Annexin V-FITC and PI staining based flow cytometric analysis (reference value: 1.0%)", "type": "functional"}, "[12]": {"tested_on": "A549", "experiment": "Induction of apoptosis in human A549 cells assessed as late apoptotic cells at 1.2 uM incubated for 48 hrs by Annexin V-FITC and PI staining based flow cytometric analysis (reference value: 3.0%)", "type": "functional", "in_short": "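A549 cells (4×10^5 per 6 cm dish) cultured 24 h, then treated 48 h with compound or DMSO. Cells gently harvested, washed twice in cold PBS, resuspended in binding buffer with Annexin V and PI, stained 15 min at room temperature in the dark, analysed by flow cytometry. Mean ± SD, n = 3.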"}, "[13]": {"tested_on": "A549", "experiment": "Induction of apoptosis in human A549 cells assessed as increase in late apoptotic cells incubated for 48 hrs by Annexin V-FITC and PI staining based flow cytometric analysis", "type": "functional, cell-based"}, "[14]": {"tested_on": "A549", "experiment": "Induction of cell cycle arrest in human A549 cells assessed as accumulation at G1 phase at 0.2 uM incubated for 24 hrs by PI staining based flow cytometric analysis (reference value: 60.14%)", "type": "functional", "in_short": "(§3)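 A549 cells (4×10^5 per 6 cm dish) were grown 24 h, then exposed to compound (0.2, 0.4, 0.8 μM) or DMSO for 24 h. Cells fixed in 75% ethanol at −20 °C for at least 12 h, treated with RNase A at 37 °C for 30 min, then stained with PI for 15 min in the dark. Analysed by flow cytometry, mean ± SD, n = 3.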"}, "[15]": {"tested_on": "A549", "experiment": "Induction of cell cycle arrest in human A549 cells assessed as accumulation at G2 phase at 0.2 uM incubated for 24 hrs by PI staining based flow cytometric analysis (reference value: 19.37%)", "type": "functional", "in_short": "as §3"}, "[16]": {"tested_on": "A549", "experiment": "Induction of cell cycle arrest in human A549 cells assessed as accumulation at S phase at 0.4 uM incubated for 24 hrs by PI staining based flow cytometric analysis (reference value: 27.59%)", "type": "functional", "in_short": "as §3"}, "[17]": {"tested_on": "A549", "experiment": "Induction of mitochondrial membrane potential loss in human A549 cells assessed as cells with hyperpolarized mitochondria by measuring decrease in J-aggregates red fluorescence intensity at 0.2 uM incubated for 24 hrs by JC1 staining based fluorescence microscopic method (reference value: 98.4%)", "type": "functional", "design": "scale not given: the % may be the effect or the level left"}, "[18]": {"tested_on": "A549", "experiment": "Induction of mitochondrial membrane potential loss in human A549 cells assessed as cells with depolarized mitochondria by measuring increase in J-monomer green fluorescence intensity at 0.4 uM incubated for 24 hrs by JC1 staining based fluorescence microscopic method (reference value: 1.5%)", "type": "functional"}, "[19]": {"tested_on": "A549", "experiment": "Induction of mitochondrial membrane potential loss in human A549 cells assessed as cells with hyperpolarized mitochondria by measuring decrease in J-aggregates red fluorescence intensity at 0.4 uM incubated for 24 hrs by JC1 staining based fluorescence microscopic method (reference value: 98.4%)", "type": "functional", "design": "scale not given: the % may be the effect or the level left"}}, "note": "Active and inactive are the calls of the source. No cut-off for these calls is given here."}
{"compound": "CC1=C(O)C(=O)C=C2C1=CC=C1[C@@]2(C)CC[C@@]2(C)[C@@H]3C[C@](C)(C(=O)OCCCOC(=O)/C=C(\\C#N)c4ccc(F)cc4)CC[C@]3(C)CC[C@]12C", "values": [{"measurement": "IC50", "setting": "[1]", "result": 640, "unit": "nM"}, {"measurement": "IC50", "setting": "[2]", "result": 900, "unit": "nM"}, {"measurement": "inhibition", "setting": "[3]", "result": "Active"}, {"measurement": "inhibition", "setting": "[4]", "result": "Dose-dependent effect"}, {"measurement": "Activity", "setting": "[5]", "result": "Active"}, {"measurement": "Activity", "setting": "[6]", "result": "Active"}, {"measurement": "viability at 0.3 µM", "setting": "[7]", "result": 85.2, "unit": "%"}, {"measurement": "Activity", "setting": "[8]", "result": 3.3, "unit": "%"}, {"measurement": "viability at 0.6 µM", "setting": "[9]", "result": 71.2, "unit": "%"}, {"measurement": "Activity", "setting": "[10]", "result": 5.9, "unit": "%"}, {"measurement": "Activity", "setting": "[11]", "result": 6, "unit": "%"}, {"measurement": "Activity", "setting": "[12]", "result": 25.2, "unit": "%"}, {"measurement": "Activity", "setting": "[13]", "result": "Dose-dependent effect"}, {"measurement": "Activity", "setting": "[14]", "result": 64.36, "unit": "%"}, {"measurement": "Activity", "setting": "[15]", "result": 16.78, "unit": "%"}, {"measurement": "Activity", "setting": "[16]", "result": 23.34, "unit": "%"}, {"measurement": "Activity", "setting": "[17]", "result": 84.2, "unit": "%"}, {"measurement": "Activity", "setting": "[18]", "result": 18.7, "unit": "%"}, {"measurement": "Activity", "setting": "[19]", "result": 80, "unit": "%"}]}
